System: HEK-293T
Experiment: Multiplex assay against HEK293T;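 as to Population Tubulin-Different-Phenotype (%): share of the cells with healthy nuclei that show this phenotype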
Format: toxicity, cell-based
Conditions: human
Summary of the method: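 Live cells were stained at seeding with Hoechst33342, BioTracker Green Microtubule Cytoskeleton Dye, MitoTracker Red and Annexin V Alexa Fluor 680. Following compound addition, they were imaged on a CQ1 microscope at 37°C and 5% CO2 and gated by CellPathfinder machine learning into Hoechst high-intensity objects or normal cells, with normal cells split into healthy, pyknosed or fragmented nuclei and pyknosed cells into mitotic or apoptotic. Tubulin, mitochondrial-mass and membrane-permeability phenotypes are per cents of healthy-nucleus cells.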

[1] = 12 h, 1 µM, compound concentration 1 uM, replicate 1
[2] = 12 h, 1 µM, compound concentration 1 uM, replicate 2
[3] = 12 h, 10 µM, compound concentration 10 uM, replicate 1
[4] = 12 h, 10 µM, compound concentration 10 uM, replicate 2
[5] = 24 h, 1 µM, compound concentration 1 uM, replicate 1
[6] = 24 h, 1 µM, compound concentration 1 uM, replicate 2
[7] = 24 h, 10 µM, compound concentration 10 uM, replicate 1
[8] = 24 h, 10 µM, compound concentration 10 uM, replicate 2
[9] = 48 h, 1 µM, compound concentration 1 uM, replicate 1
[10] = 48 h, 1 µM, compound concentration 1 uM, replicate 2
[11] = 48 h, 10 µM, compound concentration 10 uM, replicate 1
[12] = 48 h, 10 µM, compound concentration 10 uM, replicate 2

For `Cl.N#Cc1ccc2[nH]cc(CCCCN3CCN(c4ccc5oc(C(N)=O)cc5c4)CC3)c2c1` [VILAZODONE HYDROCHLORIDE], the “Population Apoptotic (%)” value [1] was 53%, the “Population Healthy Nuclei (%)” value [1] was 49% and the “Population Hoechst High Intensity Objects (%)” value [1] was 9%. For the same compound, the “Population Membrane Permeable-Phenotype (%)” value [1] was 1%, the “Population Mitochondria Different-Phenotype (%)” value [1] was 93% and the “Population Mitotic Cells (%)” value [1] was 46%. The “Population Normal (%)” value [1] was 90%, the “Population Pyknosed Nuclei (%)” value [1] was 44% and the “Population Tubulin-Different-Phenotype (%)” value [1] was 78%. The “Total Cell Count” value [1] was 364, the “Population Apoptotic (%)” value [2] was 20% and the “Population Fragmented Nuclei (%)” value [2] was 6%. The “Population Healthy Nuclei (%)” value [2] was 32%, the “Population Hoechst High Intensity Objects (%)” value [2] was 3% and the “Population Membrane Permeable-Phenotype (%)” value [2] was 6%. The “Population Mitochondria Different-Phenotype (%)” value [2] was 67%, the “Population Mitotic Cells (%)” value [2] was 79% and the “Population Normal (%)” value [2] was 96%. For the same compound, the “Population Pyknosed Nuclei (%)” value [2] was 61%, the “Population Tubulin-Different-Phenotype (%)” value [2] was 69% and the “Total Cell Count” value [2] was 138. The “Population Apoptotic (%)” value [3] was 93%, the “Population Healthy Nuclei (%)” value [3] was 8% and the “Population Hoechst High Intensity Objects (%)” value [3] was 25%. For the same compound, the “Population Membrane Permeable-Phenotype (%)” value [3] was 0%, the “Population Mitochondria Different-Phenotype (%)” value [3] was 100% and the “Population Mitotic Cells (%)” value [3] was 6%. For the same compound, the “Population Normal (%)” value [3] was 74%, the “Population Pyknosed Nuclei (%)” value [3] was 78% and the “Population Tubulin-Different-Phenotype (%)” value [3] was 92%. The “Total Cell Count” value [3] was 198, the “Population Apoptotic (%)” value [4] was 82% and the “Population Fragmented Nuclei (%)” value [4] was 12%. The “Population Healthy Nuclei (%)” value [4] was 16%, the “Population Hoechst High Intensity Objects (%)” value [4] was 23% and the “Population Membrane Permeable-Phenotype (%)” value [4] was 23%. The “Population Mitochondria Different-Phenotype (%)” value [4] was 84%, the “Population Mitotic Cells (%)” value [4] was 17% and the “Population Normal (%)” value [4] was 76%. For the same compound, the “Population Pyknosed Nuclei (%)” value [4] was 70%, the “Population Tubulin-Different-Phenotype (%)” value [4] was 96% and the “Total Cell Count” value [4] was 199. The “Population Apoptotic (%)” value [5] was 52%, the “Population Fragmented Nuclei (%)” value [5] was 6% and the “Population Healthy Nuclei (%)” value [5] was 58%. The “Population Hoechst High Intensity Objects (%)” value [5] was 6%, the “Population Membrane Permeable-Phenotype (%)” value [5] was 3% and the “Population Mitochondria Different-Phenotype (%)” value [5] was 87%. For the same compound, the “Population Mitotic Cells (%)” value [5] was 47%, the “Population Normal (%)” value [5] was 93% and the “Population Pyknosed Nuclei (%)” value [5] was 34%. The “Population Tubulin-Different-Phenotype (%)” value [5] was 71%, the “Total Cell Count” value [5] was 412 and the “Population Apoptotic (%)” value [6] was 32%. The “Population Fragmented Nuclei (%)” value [6] was 5%, the “Population Healthy Nuclei (%)” value [6] was 43% and the “Population Hoechst High Intensity Objects (%)” value [6] was 5%. The “Population Membrane Permeable-Phenotype (%)” value [6] was 2%, the “Population Mitochondria Different-Phenotype (%)” value [6] was 60% and the “Population Mitotic Cells (%)” value [6] was 67%. For the same compound, the “Population Normal (%)” value [6] was 94%, the “Population Pyknosed Nuclei (%)” value [6] was 50% and the “Population Tubulin-Different-Phenotype (%)” value [6] was 58%. The “Total Cell Count” value [6] was 165, the “Population Apoptotic (%)” value [7] was 98% and the “Population Fragmented Nuclei (%)” value [7] was 19%. For the same compound, the “Population Healthy Nuclei (%)” value [7] was 5%, the “Population Hoechst High Intensity Objects (%)” value [7] was 21% and the “Population Membrane Permeable-Phenotype (%)” value [7] was 0%. The “Population Mitochondria Different-Phenotype (%)” value [7] was 100%, the “Population Mitotic Cells (%)” value [7] was 1% and the “Population Normal (%)” value [7] was 78%. For the same compound, the “Population Pyknosed Nuclei (%)” value [7] was 74%, the “Population Tubulin-Different-Phenotype (%)” value [7] was 100% and the “Total Cell Count” value [7] was 215. The “Population Apoptotic (%)” value [8] was 92%, the “Population Fragmented Nuclei (%)” value [8] was 10% and the “Population Healthy Nuclei (%)” value [8] was 12%. For the same compound, the “Population Hoechst High Intensity Objects (%)” value [8] was 25%, the “Population Membrane Permeable-Phenotype (%)” value [8] was 11% and the “Population Mitochondria Different-Phenotype (%)” value [8] was 94%. The “Population Mitotic Cells (%)” value [8] was 7%, the “Population Normal (%)” value [8] was 74% and the “Population Pyknosed Nuclei (%)” value [8] was 76%. The “Population Tubulin-Different-Phenotype (%)” value [8] was 94%, the “Total Cell Count” value [8] was 186 and the “Population Apoptotic (%)” value [9] was 32%. For the same compound, the “Population Healthy Nuclei (%)” value [9] was 75%, the “Population Hoechst High Intensity Objects (%)” value [9] was 7% and the “Population Membrane Permeable-Phenotype (%)” value [9] was 2%. The “Population Mitochondria Different-Phenotype (%)” value [9] was 51%, the “Population Mitotic Cells (%)” value [9] was 67% and the “Population Normal (%)” value [9] was 92%. For the same compound, the “Population Pyknosed Nuclei (%)” value [9] was 15%, the “Population Tubulin-Different-Phenotype (%)” value [9] was 57% and the “Total Cell Count” value [9] was 639. For the same compound, the “Population Apoptotic (%)” value [10] was 33%, the “Population Fragmented Nuclei (%)” value [10] was 9% and the “Population Healthy Nuclei (%)” value [10] was 68%. The “Population Hoechst High Intensity Objects (%)” value [10] was 4%, the “Population Membrane Permeable-Phenotype (%)” value [10] was 6% and the “Population Mitochondria Different-Phenotype (%)” value [10] was 32%. For the same compound, the “Population Mitotic Cells (%)” value [10] was 66%, the “Population Normal (%)” value [10] was 95% and the “Population Pyknosed Nuclei (%)” value [10] was 22%. The “Population Tubulin-Different-Phenotype (%)” value [10] was 51%, the “Total Cell Count” value [10] was 263 and the “Population Apoptotic (%)” value [11] was 94%. The “Population Fragmented Nuclei (%)” value [11] was 27%, the “Population Healthy Nuclei (%)” value [11] was 0% and the “Population Hoechst High Intensity Objects (%)” value [11] was 16%. The “Population Membrane Permeable-Phenotype (%)” value [11] was 0%, the “Population Mitochondria Different-Phenotype (%)” value [11] was 100% and the “Population Mitotic Cells (%)” value [11] was 5%. For the same compound, the “Population Normal (%)” value [11] was 83%, the “Population Pyknosed Nuclei (%)” value [11] was 72% and the “Population Tubulin-Different-Phenotype (%)” value [11] was 0%. The “Total Cell Count” value [11] was 248, the “Population Apoptotic (%)” value [12] was 95% and the “Population Fragmented Nuclei (%)” value [12] was 13%. The “Population Healthy Nuclei (%)” value [12] was 12%, the “Population Hoechst High Intensity Objects (%)” value [12] was 30% and the “Population Membrane Permeable-Phenotype (%)” value [12] was 17%. The “Population Mitochondria Different-Phenotype (%)” value [12] was 88%, the “Population Mitotic Cells (%)” value [12] was 4% and the “Population Normal (%)” value [12] was 69%. The “Population Pyknosed Nuclei (%)” value [12] was 73%, the “Population Tubulin-Different-Phenotype (%)” value [12] was 94% and the “Total Cell Count” value [12] was 191.
